Laboratory results reported in publication PMC5438482 (Journal of Alzheimer's Disease, 2017).

Key:
[1] = comparison CNS drug; no reference given; cited from earlier work
MC65 cells [2] = experiment: Cellular ROS assay with CM-H2DCFDA in MC65 cells; type: cell-based; conditions: CM-H2DCFDA fluorescence, TC- condition, n = 7-8
Procedure, shortened: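 MC65 cells kept in 1 μg/mL tetracycline were washed extensively and plated at 2.5×10^4 cells/well in serum-free, phenol-red-free Opti-MEM without tetracycline. For ROS, cells were PBS-washed, loaded with CM-H2DCFDA and incubated 40 min. Random fluorescence photomicrographs were taken per condition, and intensity was quantified by image analysis, blinded to investigator.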

MC65 cells [3] = conditions: cited from earlier work

SMILES | Log Doct [1] | ROS production of MC65 cells (MC65 cells [2]) | MC65 cell death (MC65 cells [3])
CN(C)CCC(c1ccc(Cl)cc1)c1ccccn1 (stereo not drawn) [chlorpheniramine] | 1.25 | – | –
Cc1c(C)c2c(c(C)c1O)CC[C@@](C)(CCC[C@H](C)CCC[C@H](C)CCCC(C)C)O2 [α-tocopherol] | – | reduced | blocked
